Data reported in ChEMBL document CHEMBL1949667, “Development of small-molecule probes that selectively kill cells induced to express mutant RAS” (Bioorg Med Chem Lett, 2012).
Values after ≈ are worked out from the molar mass of the structure shown. Active and inactive are the calls of the source. No cut-off for these calls is given here.

Assays:
BJeLR = test: Cytotoxicity against human BJeLR cells up to 20 ug/ml after 48 hrs by alamar blue assay; format: functional, cell-based
Outline: (§1)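 Cells grown in DMEM/M199 with heat-inactivated FBS at 37°C, 5% CO2, ≤20 passages. Compounds in DMSO diluted into medium, then 2-fold serial dilutions in medium; 1000 cells/well treated for 48 h. Viability read by adding Alamar Blue (50% in growth medium), incubating 16 h, then fluorescence at 544 excitation/590 emission; concentration-response curves generated.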

BJeH-LT = test: Cytotoxicity against human BJeH-LT cells up to 20 ug/ml after 48 hrs by alamar blue assay; format: functional, cell-based; outline: as §1
[1] = Cytotoxicity against human BJeH-LT cells after 48 hrs by alamar blue assay; format: cell-based; outline: as §1
[2] = Selectivity ratio of IC50 for human BJeH-LT cells to IC50 for human BJeLR cells; format: ADME, cell-based; conditions: BJeH-LT cells versus BJeLR cells, read-out: Ratio IC50
[3] = Cytotoxicity against human BJeLR cells expressing HRAS G12V mutant after 48 hrs by alamar blue assay; format: functional, cell-based
Outline: (§2)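 BJ fibroblast lines: BJeLR (hTERT, SV40 large and small T, HRASV12) and DRD (hTERT, SV40 small T, dominant-negative p53, cyclin D1, mutant CDK4, HRASV12), grown in DMEM/M199/heat-inactivated FBS for ≤20 passages. Compounds were taken from DMSO into medium as 2-fold serial dilutions. 1000 cells/well were exposed for 48 h at 37°C, 5% CO2. Alamar Blue was added for 16 h, then fluorescence read at excitation 544, emission 590.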

[4] = Aqueous solubility of the compound; format: physicochemical
MEF = test: Cytotoxicity against MEF expressing K-rasG12D after 48 hrs by CellTiter-Glo assay; format: functional, cell-based; conditions: Mus musculus
BJ = test: Cytotoxicity against human BJ cells expressing HRAS G12V mutant with alternative oncogenic constructs after 48 hrs by alamar blue assay; format: functional, cell-based; outline: as §2
[5] = Drug degradation in PBS/DMSO assessed as GSH-adduct formation after 1 hr in the presence of GSH and triethylamine; format: physicochemical; conditions: buffer
[6] = Cytotoxicity against human BJeH cells after 48 hrs by alamar blue assay; format: cell-based
[7] = Drug degradation in PBS assessed as racemisation after 48 hrs by HPLC/MS analysis; format: physicochemical; conditions: buffer
[8] = (§3) Selectivity ratio of IC50 for human BJeH cells to IC50 for human BJeLR cells; format: ADME, cell-based; conditions: BJeH cells versus BJeLR cells, read-out: Ratio IC50
[9] = as §3; format: ADME, cell-based; conditions: BJeH cells versus BJeLR cells, read-out: Ratio IC50; remark: listed apart in the source

| SMILES | inhibition (BJeLR) | inhibition (BJeH-LT) | IC50 [1] | selectivity ratio [2] | IC50 [3] | also measured |
| --- | --- | --- | --- | --- | --- | --- |
| Cc1onc(C(=O)N2CCN(Cc3ccccc3)CC2)c1[N+](=O)[O-] | inactive | inactive |  |  |  |  |
| COc1ccc(N(C(=O)CCl)C(C(=O)NCCc2ccccc2)c2nc(C)cs2)cc1Cl (racemic) |  |  | 19800 nM | 2.4 | 8260 nM |  |
| O=C(c1n[nH]cc1[N+](=O)[O-])N1CCN(C(c2ccccc2)c2ccccc2)CC1 | inactive | inactive |  |  |  |  |
| Cc1onc(C(=O)N2CCN(C(c3ccccc3)c3ccccc3)CC2)c1[N+](=O)[O-] |  |  | 4970 nM | 4.8 | 1030 nM |  |
| COc1cccc(N(C(=O)CCl)C(C(=O)NCCc2ccccc2)c2cccs2)c1 (racemic) |  |  | 2400 nM | 14 | 170 nM |  |
| Cc1onc(C(=O)N2CCCN(C(c3ccccc3)c3ccccc3)CC2)c1[N+](=O)[O-] |  |  | 2790 nM | 3.6 | 773 nM |  |
| Cc1onc(C(=O)N2CCN(C(c3ccccn3)c3ccccn3)CC2)c1[N+](=O)[O-] | inactive | inactive |  |  |  | solubility ([4]; buffer): > 500 µM |
| COc1ccc(N(C(=O)CCl)C(C(=O)NCCc2ccccc2)C2CCCCC2)cc1Cl (racemic) |  |  | 1180 nM | 2.3 | 505 nM |  |
| O=C(NCCc1ccccc1)C(c1cccs1)N(C(=O)CCl)c1cccc(Cl)c1 (racemic) |  |  | 331 nM | 2.1 | 156 nM |  |
| C[C@H](CN1CCCC1)C(=O)c1ccc(C(F)(F)F)cc1 [LANPERISONE] |  |  |  |  |  | IC50 (MEF): 4000 nM |
| COc1ccc(N(C(=O)CCl)C(C)(C)C(=O)NCCc2ccccc2)cc1Cl |  |  | 127 nM | 2.2 | 58 nM |  |
| Cc1onc(C(=O)N2CCN(C(c3ccccc3)c3ccc(Cl)cc3)CC2)c1[N+](=O)[O-] (racemic) |  |  | 510 nM | 4 | 129 nM |  |
| COc1ccc(N(C(=O)CCl)C(C(=O)NCCc2ccccc2)c2ccc(Cl)s2)cc1Cl (racemic) |  |  | 133 nM | 2.2 | 61 nM |  |
| COc1ccc(N(C(=O)CCl)C(C(=O)NCc2ccccc2)c2cccs2)cc1Cl (racemic) |  |  | 179 nM | 2.4 | 75 nM |  |
| Cc1onc(C(=O)N2CCN(C(c3ccncc3)c3ccncc3)CC2)c1[N+](=O)[O-] | inactive | inactive |  |  |  | solubility ([4]; buffer): > 500 µM |
| Cc1onc(C(=O)N2CCOCC2)c1[N+](=O)[O-] | inactive | inactive |  |  |  |  |
| COc1ccc(N(C(=O)CCl)C(C(=O)NC2CCCCC2)c2cccs2)cc1Cl (racemic) |  |  | 270 nM | 2.4 | 113 nM |  |
| COc1ccc(N(CC(=O)NCCc2ccccc2)C(=O)CCl)cc1Cl |  |  | 531 nM | 2.3 | 231 nM |  |

| SMILES | inhibition (BJeLR) | inhibition (BJeH-LT) | IC50 [1] | selectivity ratio [2] | IC50 [3] | also measured |
| --- | --- | --- | --- | --- | --- | --- |
| COc1ccc(C(c2ccc(OC)cc2)N2CCN(C(=O)c3noc(C)c3[N+](=O)[O-])CC2)cc1 |  |  | 5320 nM | 3.4 | 1570 nM |  |
| COc1ccccc1N1CCN(C(=O)c2noc(C)c2[N+](=O)[O-])CC1 | inactive | inactive |  |  |  |  |
| Cc1onc(C(=O)N2CCN(C(c3ccc(F)cc3)c3ccc(F)cc3)CC2)c1[N+](=O)[O-] |  |  | 757 nM | 4.1 | 183 nM |  |
| Cn1ncc([N+](=O)[O-])c1C(=O)N1CCN(C(c2ccccc2)c2ccccc2)CC1 | inactive | inactive |  |  |  |  |
| COc1ccc(N(C(=O)CCl)C(C(=O)NCn2nnc3ccccc32)c2cccs2)cc1Cl (racemic) |  |  | 242 nM |  | 102 nM |  |
| COc1ccc(N(C(=O)CCl)C(C(=O)NCCc2ccccc2)c2cccs2)cc1Cl (racemic) |  |  | 578 nM |  | 25 nM | IC50 (BJ): 34 nM; Drug degradation [5]: Active; IC50 [6]: 2400 nM; solubility ([4]; aqueous, read-out: solubility): 16 µM (≈ 7.64 µg/mL); Drug degradation [7]: Not Active |
| Cn1cc([N+](=O)[O-])c(C(=O)N2CCN(C(c3ccccc3)c3ccccc3)CC2)n1 | inactive | inactive |  |  |  |  |
| Cc1onc(C(=O)NCc2ccc(F)cc2)c1[N+](=O)[O-] | inactive | inactive |  |  |  |  |
| Cc1onc(C(=O)N2CCN(C(c3ccc(Cl)cc3)c3ccc(Cl)cc3)CC2)c1[N+](=O)[O-] |  |  | 272 nM | 3.9 | 71 nM | selectivity ratio [8]: 4; selectivity ratio [9]: 4; IC50 (BJ): 107 nM; IC50 [6]: 628 nM |
| COC(=O)c1ccc(C2c3[nH]c4ccccc4c3C[C@@H](C(=O)OC)N2C(=O)CCl)cc1 (stereo partly specified) |  |  |  | 8 | 100 nM |  |
| Cc1ccc(C(=O)N2CCN(C(c3ccccc3)c3ccccc3)CC2)c([N+](=O)[O-])c1 | inactive | inactive |  |  |  |  |
| Cc1onc(C(=O)NCCNC(c2ccccc2)c2ccccc2)c1[N+](=O)[O-] |  | inactive |  |  | 21600 nM |  |
| CCC(=O)N1CCN(C(=O)c2noc(C)c2[N+](=O)[O-])CC1 | inactive | inactive |  |  |  |  |
| COc1ccc(N(C(=O)CCl)C(C(=O)NCCc2ccccc2)c2cccs2)cc1 (racemic) |  |  | 1700 nM | 7.8 | 220 nM |  |
| COc1ccc(N(C(=O)CCl)C(C(=O)NCCc2ccccc2)C(C)C)cc1Cl (racemic) |  |  | 1300 nM | 1.5 | 895 nM |  |
| O=C(c1cc([N+](=O)[O-])ccn1)N1CCN(C(c2ccccc2)c2ccccc2)CC1 |  |  | 49700 nM | 1.33 | 37300 nM |  |
| COc1ccc(N(C(=O)CCl)C(C(=O)NCS(=O)(=O)c2ccc(C)cc2)c2cccs2)cc1Cl (racemic) |  |  | 208 nM |  | 89 nM | solubility ([4]; aqueous, read-out: solubility): < 1 µM |
| O=C(c1ccc([N+](=O)[O-])o1)N1CCN(C(c2ccccc2)c2ccccc2)CC1 | inactive |  | 18900 nM |  |  |  |
